Experiments:
[1] = target: T1, Amine oxidase [flavin-containing] A (Homo sapiens, UniProt P21397); test: Inhibition of recombinant human MAOA expressed in insect cell microsomes using kynuramine as substrate preincubated with substrate for 30 mins followed by enzyme addition and measured after 20 mins by fluorescence spectrophotometry
T1 sequence (P21397 whole entry): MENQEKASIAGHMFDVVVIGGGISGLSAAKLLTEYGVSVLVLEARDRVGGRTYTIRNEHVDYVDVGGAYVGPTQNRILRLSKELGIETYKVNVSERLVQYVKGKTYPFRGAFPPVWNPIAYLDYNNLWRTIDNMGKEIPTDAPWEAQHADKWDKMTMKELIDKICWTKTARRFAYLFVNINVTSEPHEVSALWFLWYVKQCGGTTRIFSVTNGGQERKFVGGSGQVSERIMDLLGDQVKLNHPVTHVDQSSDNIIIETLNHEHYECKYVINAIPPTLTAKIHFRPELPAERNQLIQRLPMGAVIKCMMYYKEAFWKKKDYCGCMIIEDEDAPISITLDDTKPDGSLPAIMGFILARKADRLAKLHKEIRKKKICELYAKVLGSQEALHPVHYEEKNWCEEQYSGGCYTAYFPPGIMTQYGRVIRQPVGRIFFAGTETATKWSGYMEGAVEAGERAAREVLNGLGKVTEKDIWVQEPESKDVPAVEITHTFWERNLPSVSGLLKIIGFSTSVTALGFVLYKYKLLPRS
In short: (§1)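 Recombinant human enzyme; kynuramine as substrate for both isoforms. 4-Hydroxyquinoline product read by fluorescence spectrophotometry after alkalization. Rates measured without and with inhibitor at 0.0003–100 µM. IC50 estimated from sigmoidal plots of rate versus log inhibitor concentration. Reported as mean ± standard deviation of triplicate experiments.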

[2] = target: T2, Amine oxidase [flavin-containing] B (Homo sapiens, UniProt P27338); test: Inhibition of recombinant human MAOB expressed in insect cell microsomes using kynuramine as substrate preincubated with substrate for 30 mins followed by enzyme addition and measured after 20 mins by fluorescence spectrophotometry; in short: as §1
T2 sequence (P27338 whole entry): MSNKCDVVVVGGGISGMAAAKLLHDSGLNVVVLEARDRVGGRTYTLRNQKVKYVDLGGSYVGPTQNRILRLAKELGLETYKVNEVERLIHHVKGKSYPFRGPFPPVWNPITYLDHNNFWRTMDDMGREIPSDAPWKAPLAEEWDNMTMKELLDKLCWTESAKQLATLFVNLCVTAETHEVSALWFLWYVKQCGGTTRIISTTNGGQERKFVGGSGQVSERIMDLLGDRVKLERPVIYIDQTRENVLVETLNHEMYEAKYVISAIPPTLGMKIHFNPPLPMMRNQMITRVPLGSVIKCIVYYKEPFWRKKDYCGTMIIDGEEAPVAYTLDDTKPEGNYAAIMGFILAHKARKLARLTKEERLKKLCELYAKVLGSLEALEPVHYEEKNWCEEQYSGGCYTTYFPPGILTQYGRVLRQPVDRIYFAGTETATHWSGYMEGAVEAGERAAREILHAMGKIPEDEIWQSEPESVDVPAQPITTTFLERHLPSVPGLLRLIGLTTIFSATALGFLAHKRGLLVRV

Homo sapiens = organism: Homo sapiens; test: Selectivity index, ratio of IC50 for recombinant human MAOA expressed in insect cell microsomes to IC50 for recombinant human MAOB expressed in insect cell microsomes
[3] = target: T2, Amine oxidase [flavin-containing] B; test: Reversible inhibition of recombinant human MAO-B expressed in insect cell microsomes assessed as residual activity using kynuramine as substrate at 4 times IC50 concentration preincubated for 15 mins with subsequent dialysis for 24 hrs followed by substrate addition measured after 20 mins by fluorescence spectroscopy relative to control
In short: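 Enzyme preincubated 15 min with inhibitor at 4 × IC50, then dialyzed 24 h. Samples then diluted twofold to 2 × IC50. Kynuramine added and reactions run 20 min. 4-Hydroxyquinoline quantified by fluorescence spectrophotometry. Controls: dialysis with no inhibitor (set as 100%) and dialysis with the irreversible inhibitor (R)-deprenyl.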

[4] = target: T2, Amine oxidase [flavin-containing] B; test: Inhibition of recombinant human MAO-B expressed in insect cell microsomes assessed as residual activity using kynuramine as substrate at 4 times IC50 concentration preincubated for 15 mins measured after 20 mins by fluorescence spectroscopy relative to control
In short: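 Enzyme mixed with inhibitor at 4 × IC50 and incubated 15 min, with no dialysis. Residual activity read with kynuramine by 4-hydroxyquinoline fluorescence and expressed against the dialyzed no-inhibitor control.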

[5] = target: T2, Amine oxidase [flavin-containing] B; test: Competitive inhibition of human MAOB expressed in insect cell microsomes using varying levels of kynuramine as substrate measured after 20 mins by Lineweaver-burk plot analysis
In short: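 Activity recorded at 8 kynuramine concentrations (15–250 µM). Runs done without inhibitor and with five inhibitor levels (¼, ½, ¾, 1 and 1¼ × IC50). Mode of inhibition assigned from Lineweaver-Burk plots.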

[6] = target: T1, Amine oxidase [flavin-containing] A; test: Competitive inhibition of human MAOA using p-trifluoromethyl benzylamine as substrate preincubated with substrate for 5 mins followed by enzyme addition by fluorimetric horseradish peroxidase-Amplex Red-coupled assay

Structure (SMILES)	IC50 [1] [µM]	IC50 [2] [µM]	Ratio IC50 (Homo sapiens)	Activity [3] [%]	Activity [4] [%]	Ki [5] [µM]	Ki [6] [µM]
COc1cccc(-c2noc(-c3ccc(C4=NCCN4)cc3)n2)c1	12	0.216	55	–	–	–	–
Cc1ccc(-c2nc(-c3ccc(C4=NCCN4)cc3)no2)cc1	2.31	0.071	32	66	36	0.038	–
CC1CN=C(c2ccc(-c3noc(-c4ccc(Cl)c(Cl)c4)n3)cc2)N1 (centres undefined)	14.7	0.16	91	–	–	–	–
c1ccc2oc(C3=NCCN3)cc2c1	–	–	–	–	–	–	17
CC(C)c1noc(-c2ccc(C3=NCCN3)cc2)n1	22.5	0.23	97	–	–	–	–
Clc1cccc(-c2nc(-c3cccc(C4=NCCN4)c3)no2)c1	1.39	0.03	46	–	–	–	–
Clc1cccc(-c2noc(-c3ccc(C4=NCCN4)cc3)n2)c1	5.47	0.064	85	–	–	–	–
c1cc(-c2noc(C3CC3)n2)ccc1C1=NCCN1	7.37	4.28	1.7	–	–	–	–
FC(F)(F)c1cnc2c(c1)Oc1ccccc1C1=NCCN12	32	> 100	< 0.32	–	–	–	–
c1ncn(Cc2ccc(-c3noc(-c4ccc(C5=NCCN5)cc4)n3)cc2)n1	24.6	9.02	2.7	–	–	–	–
O=c1c2ccccc2cnn1Cc1noc(-c2ccc(C3=NCCN3)cc2)n1	> 100	1.26	> 79	–	–	–	–
Cc1nn(Cc2nc(-c3cccc(C4=NCCN4)c3)no2)c(=O)c2ccccc12	62.2	23.9	2.6	–	–	–	–
COc1ccc(-c2noc(-c3ccc(C4=NCCN4)cc3)n2)cc1OC	> 100	0.756	> 132	–	–	–	–
CCOc1ccc(-c2n[nH]cc2C2=NCCN2)cc1	> 100	> 100	–	–	–	–	–
N#Cc1ccc(C2=NCCN2c2cnccn2)cc1	> 100	17.2	> 5.8	–	–	–	–
COc1ccc(C2=NCCN2)cc1Cn1ccnc1C	> 100	> 100	–	–	–	–	–
Clc1ccc(-c2noc(-c3ccc(C4=NCCN4)cc3)n2)cc1Cl	1.11	0.012	92	–	–	–	–

Structure (SMILES)	IC50 [1] [µM]	IC50 [2] [µM]	Ratio IC50 (Homo sapiens)	Activity [3] [%]	Activity [4] [%]	Ki [5] [µM]	Ki [6] [µM]
Cc1ccc(Cc2noc(-c3ccc(C4=NCCN4)cc3)n2)cc1	55.5	3.64	15	–	–	–	–
c1cc(C2=NCCN2)cc(-c2noc(-c3cccs3)n2)c1	88.3	1.06	83	–	–	–	–
c1ccc(OCc2noc(-c3ccc(C4=NCCN4)cc3)n2)cc1	> 100	9.98	> 10	–	–	–	–
Cn1ccnc1SCc1ccc(-c2noc(-c3ccc(C4=NCCN4)cc3)n2)cc1	12.4	2.28	5.4	–	–	–	–
Cn1ncc2c(c1=O)Oc1ccccc1C1=NCCN12	> 100	> 100	–	–	–	–	–
c1ccc2c(c1)Oc1nccnc1N1CCN=C21	> 100	> 100	–	–	–	–	–
Cc1nc(-c2ccc(C3=NCCN3)cc2)no1	41.1	39.7	1	–	–	–	–
c1ccc(-c2ccc(-c3noc(-c4ccc(C5=NCCN5)cc4)n3)cc2)cc1	> 100	47.6	> 2.1	–	–	–	–
N#Cc1ccc(C2=NCCN2c2ccc(C(F)(F)F)cn2)cc1	> 100	41.8	> 2.4	–	–	–	–
O=c1ccc(-c2ccccc2)nn1Cc1noc(-c2ccc(C3=NCCN3)cc2)n1	> 100	0.608	> 164	–	–	–	–
c1csc(-c2noc(-c3ccc(C4=NCCN4)cc3)n2)c1	1.57	0.89	1.7	–	–	–	–
c1ccc(-n2cc(C3=NCCN3)c(-c3cccs3)n2)cc1	> 100	18.4	> 5.4	–	–	–	–
CC(C)(C)c1ccc(-c2noc(-c3ccc(C4=NCCN4)cc3)n2)cc1	0.751	0.411	1.8	–	–	–	–
Cc1ccc(-c2noc(-c3ccc(C4=NCC(C)N4)cc3)n2)s1 (centres undefined)	24.7	0.3	82	–	–	–	–
N#Cc1cccc(C2=NCCN2)c1	147	1.87	78	–	–	–	–
c1ccc(Oc2ccc(-c3noc(-c4ccc(C5=NCCN5)cc4)n3)cc2)cc1	2.77	1.37	2	–	–	–	–
Clc1ccccc1-c1noc(-c2ccc(C3=NCCN3)cc2)n1	17.1	0.03	570	–	–	–	–
